One series relates to CHO. As to the kind of experiment: Cytotoxicity against PAT active CHO cells after 48 hrs. The format is cell-based. The settings on record: Cricetulus griseus. An outline of the steps: (§1)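 CHO and CHO-MG grown in RPMI with 10% FCS, glutamine, penicillin/streptomycin and 2 mM aminoguanidine; CHO-MG medium also has L-proline (2 µg/mL); 37 °C, 5% CO2. Cells plated at 1 × 10⁴ cells/mL and drug added after overnight incubation. After 48 h exposure, growth read as MTT formazan absorbance at 540 nm. IC50 is the concentration giving 50% reduction in relative growth; ratio is CHO-MG IC50 over CHO IC50.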

For series [1], the system named is L1210. As to the kind of experiment: Cytotoxicity against mouse L1210 cells after 24 hrs in presence of spermidine. The format is functional, cell-based. The conditions noted are these: L1210, 24 h.
Series [2] deals with L1210. As to the kind of experiment: Cytotoxicity against mouse L1210 cells after 48 hrs. The conditions noted are these: L1210, 48 h. The format is functional, cell-based. An outline of the steps:
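L1210 cells in early to mid log phase, viability checked by trypan blue, grown in RPMI with 10% FCS, glutamine, antibiotics and 2 mM aminoguanidine at 37 °C, 5% CO2. Seeded at 6 × 10⁴ cells/mL with drug added at seeding. After 48 h exposure, growth read as MTT formazan at 540 nm. IC50 is the concentration reducing relative growth by 50%.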

The test system of series [3] is polyamine transporter (PAT). Description: Ratio of IC50 for PAT deficient CHO-MG cells to IC50 for PAT active CHO cells. The conditions noted are these: chinese hamster, PAT-deficient CHO-MG cells and PAT-active CHO cells; read-out: Ratio IC50. The format is cell-based, Cricetulus griseus. The method, boiled down:
as §1

The subject of the next series is CHO-MG. As to the kind of experiment: Cytotoxicity against PAT deficient CHO-MG cells after 48 hrs. Type of series: cell-based. The settings on record: Cricetulus griseus. An outline of the steps: as §1
Series [4] in a line: Inhibition of [3H]spermidine uptake at PAT in mouse L1210 cells. Type of series: cell-based.
In series [5] the test system is FL5.12. Description: Induction of apoptosis in 0.1 ng/ml IL3-induced mouse FL5.12A cells at 10 uM. Type of series: functional. The method, boiled down: (§2)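 FL5.12A pro-B cells in RPMI1640 with 10% heat-inactivated FCS, antibiotics and IL-3 (2, 0.1 or 0 ng/mL) at 37 °C, 5% CO2. Preincubated 24 h at 5 × 10⁶ cells/well, then given 10 µM compound with aminoguanidine for 24 h. Result is % annexin-positive cells; run in triplicate.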

For series [6], the system named is FL5.12. Description: Induction of apoptosis in mouse FL5.12A cells at 10 uM. The format is functional. An outline of the steps: as §2
The subject of series [7] is FL5.12. Description: Induction of apoptosis in 2 ng/ml IL3-induced mouse FL5.12A cells at 10 uM. Type of series: functional. An outline of the steps: as §2
Series [8] concerns L1210. Description: Cytotoxicity against mouse L1210 cells in presence of ODC inhibitor difluoromethylornithine. The format is functional, cell-based.
Series [9] in a line: Chemical stability in phosphate buffer assessed as degraded compound after 48 hrs. The format is physicochemical. The settings on record: read-out: Activity. An outline of the steps: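 NMR in phosphate buffer, pD 7.4, in D2O; sample held 48 h at 37 °C, then the fraction of conjugate degraded was read.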
In series [10] the test system is FL5.12. Description: Induction of apoptosis in mouse FL5.12A cells at 10 uM in presence of spermidine. The format is functional. The method, boiled down: (§3)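 FL5.12A cells held 24 h at 2, 0.1 or 0 ng/mL IL-3 (5 × 10⁶ cells/well), then treated with compound overnight with or without spermidine (100 µM). Apoptosis read as % annexin-V-FITC-positive cells by flow cytometry; run in duplicate.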

In series [11] the test system is FL5.12. As to the kind of experiment: Induction of apoptosis in 2 ng/ml IL3-induced mouse FL5.12A cells at 10 uM in presence of spermidine. Type of series: functional. An outline of the steps:
as §3

For series [12], the system named is FL5.12. Description: Induction of apoptosis in 0.1 ng/ml IL3-induced mouse FL5.12A cells at 10 uM in presence of spermidine. The format is functional. An outline of the steps:
as §3

Series [13] can be described thus: Induction of apoptosis in 0.1 ng/ml IL3-induced mouse FL5.12A cells treated after DMSO shock at 10 uM in presence of spermidine. The format is functional. The method, boiled down: (§4)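 FL5.12A pro-B cells in RPMI1640 with 10% heat-inactivated FCS and 1 mM aminoguanidine, 37 °C, 5% CO2. Preincubated 24 h at the stated IL-3 level (5 × 10⁶ cells/well), then dosed overnight with spermidine 100 µM. Washed, shocked 2 min in 10% DMSO, washed twice in Hank's, and held 2 h at 37 °C.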

Series [14] can be described thus: Induction of apoptosis in 2 ng/ml IL3-induced mouse FL5.12A cells treated after DMSO shock at 10 uM in presence of spermidine. The format is functional. An outline of the steps:
as §4

The nature of series [15]: Induction of apoptosis in 0.1 ng/ml IL3-induced mouse FL5.12A cells at 10 uM after DMSO shock. The format is functional. An outline of the steps:
(§5)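 FL5.12A pro-B cells in RPMI1640 with 10% heat-inactivated FCS and 1 mM aminoguanidine, 37 °C, 5% CO2. Preincubated 24 h with IL-3 at the stated level (5 × 10⁶ cells/well), then dosed overnight without spermidine. Washed, shocked 2 min in 10% DMSO, washed twice with Hank's, and held 2 h at 37 °C.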

Series [16] deals with FL5.12. Description: Induction of apoptosis in mouse FL5.12A cells treated after DMSO shock at 10 uM in presence of spermidine. Type of series: functional. The method, boiled down: (§6)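 FL5.12A cells held 24 h at 2, 0.1 or 0 ng/mL IL-3 (5 × 10⁶ cells/well), treated overnight with or without spermidine (100 µM), then washed and exposed to 10% DMSO for 2 min. Washed twice in Hank's medium and incubated 2 h at 37 °C. Apoptosis read as % annexin-V-FITC-positive cells; run in duplicate.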

The nature of series [17]: Induction of apoptosis in 2 ng/ml IL3-induced mouse FL5.12A cells at 10 uM after DMSO shock. Type of series: functional. An outline of the steps: as §5
The subject of series [18] is FL5.12. Description: Induction of apoptosis in mouse FL5.12A cells at 10 uM after DMSO shock. The format is functional. An outline of the steps: as §6
Series [19] has as its system L1210. As to the kind of experiment: Cytotoxicity against mouse L1210 cells after 24 hrs in presence of 100 uM spermidine. Type of series: functional, cell-based. The conditions noted are these: L1210, 24 h.

pIC50, pKi: −log10 of the molar value.

13 compounds from ChEMBL document CHEMBL1141574, “A comparison of chloroambucil- and xylene-containing polyamines leads to improved ligands for accessing the polyamine transport system” (J Med Chem, 2008) can be followed below.

In general, pIC50 refers to the IC50 on a negative log10 scale, so that one unit is a factor of ten. One may read the pKi as the Ki on a negative log10 scale, so that one unit is a factor of ten. Low readings indicate a high Ki, high ones a low Ki.

As to `NCCCCNCCCNCc1ccc(N(CCCl)CCCl)cc1`, the pIC50 was less than 4.00 in the series with CHO, 5.11 in the series on L1210 [1], 5.19 with L1210 [2] and less than 4.00 in the series with CHO-MG. Besides, the selectivity ratio in series [3] is 1. The compound further showed a negative-log Ki (pKi) in [4] of 5.58.

Consider `N=C(N)NN` [PIMAGEDINE], for which the Activity is listed as 3.72% in the series with FL5.12 [5], 79.69% in the series on FL5.12 [6] and 5.17% with FL5.12 [7].

On to `NCCCCNCCCCNCc1cccc2ccccc12`, for which the results for the pIC50 in the series on CHO and in the series with L1210 [8] were 6.22 and 6.37, respectively. Besides, the selectivity ratio in series [3] was greater than 164. The pKi in [4] was 5.42.

For `NCCCCNCCCCNCc1ccc(N(CCCl)CCCl)cc1`, the pIC50 was less than 4.00 in the series with CHO, 4.51 with L1210 [1], 4.45 in the series with L1210 [2] and less than 4.00 in the series on CHO-MG. For the same compound, the selectivity ratio in [3] came out at 1. Besides, in series [9], the degraded at 48 h is 89%. In series [4], this compound showed a pKi of 5.22.

Turning to `Cl.NCCCCNCCCCNCc1c2ccccc2cc2ccccc12`, the figures for the negative logarithm of the IC50 (pIC50) in the series on L1210 [1] and in the series on L1210 [8] were 6.08 and 7.05, respectively. The Activity with FL5.12 [10] was 46.2%; in the series on FL5.12 [5] it was 80.41%; in the series on FL5.12 [11] it was 37.3%; in the series on FL5.12 [6] it was greater than 95%; with FL5.12 [12], 33.87%; in the series with FL5.12 [7] it was 67.71%. Moreover, the selectivity ratio in series [3] is 148. In series [4], this compound gave a pKi of 5.74.

`NCCCCNCCCCNCc1ccc(CNCCCCNCCCCN)cc1`: the pIC50 in the series with CHO was 7.13; with L1210 [1], 5.16; in the series with L1210 [2] it was 6.80; in the series on L1210 [8], 6.44; with CHO-MG, 4.30. Moreover, the selectivity ratio in series [3] stood at 677. In addition, the pKi in series [4] is 6.28.

For `NCCCNCCCCNCc1ccc(N(CCCl)CCCl)cc1`, the pIC50 with CHO was less than 4.00; in the series on L1210 [1], 5.09; in the series on L1210 [2] it was 5.09; in the series with CHO-MG it was less than 4.00. For the same compound, in series [3], the selectivity ratio is 1. Also, the pKi in [4] was 4.91.

On to `Cl.NCCCCNCCCCNCc1c2ccccc2c(CNCCCCNCCCCN)c2ccccc12`, for which the pIC50 in the series with CHO was 7.35; in the series with L1210 [1] it was 5.26; with L1210 [2], 6.11; in the series on L1210 [8] it was 6.66; in the series with CHO-MG, less than 4.00. Also, the Activity in [13] turned out to be 10.2%; in series [14], 12.9%; in the series with FL5.12 [5], 6.07%; in [15], 56.7%; in the series on FL5.12 [6], 8.64%; with FL5.12 [16] it was 16.69%. The Activity in [17] stood at 44.7%; in the series on FL5.12 [18], 67.53%; in the series with FL5.12 [7] it was 5.56%. The selectivity ratio in series [3] is greater than 2220. The pKi in [4] is 6.41.

With `NCCCCNCCCN` [SPERMIDINE], the Activity in the series with FL5.12 [5] was 6.07%; with FL5.12 [6], 58.16%; in the series with FL5.12 [7], 5.52%.

`O=C(O)CCCc1ccc(N(CCCl)CCCl)cc1` [CHLORAMBUCIL]: the pIC50 with CHO is 4.07; with L1210 [2], 4.85; in the series with CHO-MG, 3.95. The selectivity ratio in series [3] came out at 1.32. The pKi in [4] was less than 3.82.

For `NCCCCNCCCCNCc1ccccc1`, the results for the pIC50 in the series with L1210 [2] and in the series on CHO-MG were 4.44 and less than 3.00, respectively. The compound also showed a pKi in series [4] of 5.35.

As for `NCCCCNCCCCNCc1ccc(CNCCCCNCCCCN)c2ccccc12`, the pIC50 is 6.92 with CHO, 5.19 in the series with L1210 [1], 6.60 in the series on L1210 [2] and less than 4.00 in the series on CHO-MG. For the same compound, the selectivity ratio in [3] was greater than 833. The pKi in series [4] is 6.77.

Turning to `Cl.Cl.NCCCCNCc1c2ccccc2cc2ccccc12`, the pIC50 was 5.11 in the series with CHO, 5.16 in the series with L1210 [19] and 5.01 in the series on L1210 [8]. Also, the Activity in the series on FL5.12 [10] is 35.32%; in the series with FL5.12 [5], greater than 95%; in the series with FL5.12 [11], 47.28%; with FL5.12 [6], greater than 95%; in the series on FL5.12 [12] it was 35.59%; in the series with FL5.12 [7], greater than 95%. In addition, the selectivity ratio in series [3] turned out to be 1. Moreover, the pKi in [4] is 4.49.
